Results from ChEMBL document CHEMBL2062384, “Alkyne derivatives of isocoumarins as clickable activity-based probes for serine proteases” (Bioorg Med Chem, 2012).
Active and inactive are the calls of the source. No cut-off for these calls is given here.

Columns and labels:
[1] = organism: Bos taurus; assay: Binding affinity to bovine chymotrypsin assessed as protein labeling at 2 uM measured after 15 mins pretreated with 100 uM Ala-Ala-Phe-diphenyl phosphonate for 30 mins before compound addition by fluorescent scanning method
In short: (§1)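 100 ng purified protease per lane; cathepsin G in 50 mM HEPES pH 7.4 with 100 mM NaCl, others in 50 mM phosphate pH 7.4. Optional 30 min pre-block (chymotrypsin 100 µM Ala-Ala-Phe-phosphonate, cathepsin G 1 mM PMSF, urokinase 100 µM DFP, elastase/trypsin 1 mM dichloroisocoumarin). Probe 2 µM, 15 min at room temperature. Then 30 min room-temperature click (25 µM TAMRA-PEG-N3, 50 µM THPTA, 1 mM CuSO4, 500 µM ascorbate), SDS-PAGE, scan ex 532/em 580 nm.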

[2] = organism: Bos taurus; assay: Binding affinity to bovine chymotrypsin assessed as protein labeling at 2 uM measured after 15 mins by fluorescent scanning method; in short: as §1
[3] = target: Trypsin (Homo sapiens) (UniProt P07477+P07478+P35030); assay: Binding affinity to trypsin assessed as protein labeling at 2 uM after 15 mins by fluorescent scanning method; assay type: protein assay; in short: as §1
[4] = target: Urokinase-type plasminogen activator (Homo sapiens) (UniProt P00749); assay: Binding affinity to urokinase-type plasminogen activator assessed as protein labeling at 2 uM after 15 mins by fluorescent scanning method; in short: as §1
[5] = target: Urokinase-type plasminogen activator (Homo sapiens) (UniProt P00749); assay: Binding affinity to urokinase-type plasminogen activator assessed as protein labeling at 2 uM after 15 mins pretreated with 100 uM DFP for 30 mins before compound addition in presence of mouse EL4 lymphoma cell lysate for protease spiking by fluorescent scanning method relative to total protein content; assay type: cell-free
In short: (§2)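 Protease spiked into EL4 mouse lymphoma lysate (RIPA, 30 min on ice, cleared by centrifugation; 1 mg/mL protein in 50 mM phosphate pH 7.4), optionally pre-blocked (urokinase 100 µM DFP). Labeled with 2 µM probe 15 min on ice. Click on ice 30 min with TAMRA-PEG-N3, THPTA, CuSO4, ascorbate; 12% or 15% SDS-PAGE, fluorescence scan ex 532/em 580 nm.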

[6] = organism: Sus scrofa; assay: Binding affinity to porcine pancreatic elastase assessed as protein labeling at 2 uM after 15 mins pretreated with 1 mM 3,4-dichloroisocoumarin for 30 mins before compound addition by fluorescent scanning method; in short: as §1
[7] = target: Urokinase-type plasminogen activator (Homo sapiens) (UniProt P00749); assay: Binding affinity to urokinase-type plasminogen activator assessed as protein labeling at 2 uM after 15 mins in presence of mouse EL4 lymphoma cell lysate for protease spiking by fluorescent scanning method relative to total protein content; assay type: cell-free; in short: as §2
[8] = organism: Sus scrofa; assay: Binding affinity to porcine pancreatic elastase assessed as protein labeling at 2 uM after 15 mins by fluorescent scanning method; in short: as §1
[9] = organism: Rattus norvegicus; assay: Binding affinity to 25 kDa Chymotrypsin in rat liver proteome assessed as protein labeling at 1 uM after 30 mins pre-treated with 100 uM TPCK for 30 mins before compound addition by fluorescent scanning method
In short: (§3)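 Rat liver homogenate (70 µm strainer, 0.5% NP-40 substitute in PBS, 1 h on ice, 15,000 rpm spin), diluted to 1 mg/mL protein in 50 mM phosphate, pH 7.4; pretreated 30 min on ice with DMSO, TPCK (100 µM) or PMSF (1 mM), then IC probe. Cu(I) click with TAMRA-PEG-N3/THPTA/CuSO4/ascorbate, SDS-PAGE, fluorescence scan (ex 532/em 580 nm).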

[10] = organism: Rattus norvegicus; assay: Binding affinity to 25 kDa Chymotrypsin in rat liver proteome assessed as protein labeling at 1 uM after 30 mins by fluorescent scanning method; in short: as §3
[11] = target: T1, Cathepsin G (Homo sapiens) (UniProt P08311); assay: Binding affinity to human cathepsin G assessed as protein labeling at 2 uM after 15 mins by fluorescent scanning method; in short: as §1
T1 sequence (whole entry): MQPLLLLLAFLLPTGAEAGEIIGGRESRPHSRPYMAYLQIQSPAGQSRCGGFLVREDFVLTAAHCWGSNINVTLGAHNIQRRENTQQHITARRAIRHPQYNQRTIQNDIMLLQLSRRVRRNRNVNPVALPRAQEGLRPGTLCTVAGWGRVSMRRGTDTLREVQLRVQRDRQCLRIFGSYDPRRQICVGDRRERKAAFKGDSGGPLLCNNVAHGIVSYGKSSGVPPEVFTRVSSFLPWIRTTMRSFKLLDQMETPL

[12] = target: Urokinase-type plasminogen activator (Homo sapiens) (UniProt P00749); assay: Binding affinity to urokinase-type plasminogen activator assessed as protein labeling at 2 uM after 15 mins pretreated with 100 uM DFP for 30 mins before compound addition by fluorescent scanning method; in short: as §1
[13] = organism: Rattus norvegicus; assay: Binding affinity to 50 kDa Serine protease band in rat liver proteome assessed as protein labeling at 1 uM after 30 mins by fluorescent scanning method; conditions: 0.5 uM, in the assay text read “at 0.5 uM” for “at 1 uM”; in short: as §3
[14] = organism: Rattus norvegicus; assay: Binding affinity to 50 kDa Serine protease band in rat liver proteome assessed as protein labeling at 1 uM after 30 mins pre-treated with 100 uM TPCK for 30 mins before compound addition by fluorescent scanning method; conditions: 0.5 uM, in the assay text read “at 0.5 uM” for “at 1 uM”; in short: as §3
[15] = target: T1, Cathepsin G (Homo sapiens); assay: Binding affinity to human cathepsin G assessed as protein labeling at 2 uM after 15 mins in presence of mouse EL4 lymphoma cell lysate for protease spiking by fluorescent scanning method relative to total protein content; assay type: cell-free; in short: as §2
[16] = organism: Rattus norvegicus; assay: Binding affinity to 50 kDa Serine protease band in rat liver proteome assessed as protein labeling at 1 uM after 30 mins pre-treated with serin eprotease inhibitor PMSF for 30 mins before compound addition by fluorescent scanning method; conditions: 0.5 uM, in the assay text read “at 0.5 uM” for “at 1 uM”; in short: as §3
[17] = organism: Rattus norvegicus; assay: Binding affinity to 26 kDa Chymotrypsin in rat liver proteome assessed as protein labeling at 1 uM after 30 mins by fluorescent scanning method; in short: as §3
[18] = organism: Rattus norvegicus; assay: Binding affinity to 26 kDa Chymotrypsin in rat liver proteome assessed as protein labeling at 1 uM after 30 mins pre-treated with 100 uM TPCK for 30 mins before compound addition by fluorescent scanning method; in short: as §3
[19] = system: lymphoma; assay: Binding affinity to porcine pancreatic elastase assessed as protein labeling at 2 uM after 15 mins in presence of mouse EL4 lymphoma cell lysate for protease spiking by fluorescent scanning method relative to total protein content; assay type: cell-free; conditions: Sus scrofa; in short: as §2

`C#CCCC(=O)Nc1ccc2c(Cl)c(OCCc3ccccc3)oc(=O)c2c1` was tested, and the Activity [1] was “inactive” and the Activity [2] was “Active”.
In the case of `C#CCCC(=O)Nc1ccc2c(Cl)c(OCCSC(=N)N)oc(=O)c2c1`, the Activity [1] was “inactive”, the Activity [3] was “Active” and the Activity [4] was “Active”. For the same compound, the Activity [2] was “Active”.
In the case of `C#CCCOc1oc(=O)c2cc(NC(=O)CN)ccc2c1Cl`, the Activity [1] was “inactive”, the Activity [3] was “Active” and the Activity [4] was “Active”. The Activity [2] was “Active”.
For `C#CCCOc1oc(=O)c2cc(NC(=O)CNC(=N)N)ccc2c1Cl`, the Activity [1] was “inactive”, the Activity [3] was “Active” and the Activity [5] was “Active”. The Activity [6] was “inactive”, the Activity [7] was 0.03% and the Activity [8] was “Active”. For the same compound, the Activity [4] was “Active” and the Activity [2] was “Active”.
In the case of `C#CCCOc1oc(=O)c2cc(NC(=O)c3ccccc3)ccc2c1Cl`, the Activity [1] was “inactive”, the Activity [9] was “inactive” and the Activity [10] was “Active”. The Activity [11] was “Active” and the Activity [2] was “Active”.
In the case of `C#CCCC(=O)Nc1ccc2c(Cl)c(OCCBr)oc(=O)c2c1`, the Activity [1] was “inactive”, the Activity [6] was “inactive” and the Activity [8] was “Active”. For the same compound, the Activity [11] was “Active” and the Activity [2] was “Active”.
With `C#CCCOc1oc(=O)c2cc(N)ccc2c1Cl` the Activity [1] was “inactive”, the Activity [12] was “inactive” and the Activity [3] was “Active”. For the same compound, the Activity [13] was “Active”, the Activity [14] was “Active” and the Activity [15] was 0.03%. The Activity [6] was “Active”, the Activity [8] was “Active” and the Activity [4] was “Active”. The Activity [11] was “Active”, the Activity [2] was “Active” and the Activity [16] was “inactive”.
With `C#CCCOc1oc(=O)c2ccccc2c1Cl` the Activity [1] was “inactive”, the Activity [12] was “inactive” and the Activity [3] was “Active”. The Activity [17] was “Active”, the Activity [8] was “Active” and the Activity [4] was “Active”. For the same compound, the Activity [11] was “Active”, the Activity [18] was “inactive” and the Activity [2] was “Active”.
For `C#CCCOc1oc(=O)c2cc([N+](=O)[O-])ccc2c1Cl`, the Activity [1] was “inactive”, the Activity [12] was “inactive” and the Activity [3] was “Active”. For the same compound, the Activity [6] was “Active”, the Activity [8] was “Active” and the Activity [4] was “Active”. For the same compound, the Activity [2] was “Active”.
In the case of `C#CCCC(=O)Nc1ccc2c(Cl)c(OC)oc(=O)c2c1`, the Activity [1] was “inactive”, the Activity [19] was 0.007% and the Activity [6] was “inactive”. For the same compound, the Activity [8] was “Active”, the Activity [11] was “Active” and the Activity [2] was “Active”.
